Published values from different studies.
Each line is one published result; the experiments were not run side by side.
Target: Protein-tyrosine kinase 6 (PTK6, Homo sapiens, UniProt Q13882)

O=C(NCCCN1CCOCC1)c1ccc(Nc2nccc(-c3cc4ccccc4s3)n2)cc1
remaining binding (binding, competition with immobilised ligand; 1 µM): 79%

COc1cnc(Nc2cccc(S(N)(=O)=O)c2)nc1N1CCN(c2ccccc2)C(=O)C1
remaining binding (binding, competition with immobilised ligand; 1 µM): 100%

O=C(Nc1c[nH]nc1C(=O)NC1CCNCC1)c1cc(F)cc(F)c1
remaining binding (binding, competition with immobilised ligand; 1 µM): 100%

O=C1NC(c2ccccn2)Sc2ccccc21 (centres unmarked)
remaining binding (cell-free assay, competition with immobilised ligand; 1 µM): 100%

CN(C)c1nccc(-c2cnn3ncccc23)n1
remaining binding (binding; 1 µM): 100%

O=C(c1ccc(Nc2nccc(-c3cc4ccccc4s3)n2)cc1)N1CCC(N2CCCC2)CC1
remaining binding (binding, competition with immobilised ligand; 1 µM): 65%

CN(C)c1ncc(F)c(-c2cnn3ncccc23)n1
remaining binding (binding; 1 µM): 99%

FC(F)(F)Oc1cccc(-c2cnc3ccc(-c4ccncc4)nn23)c1
remaining binding (cell-free assay, competition with immobilised ligand; 5 µM): 86%

Cc1cnc(Nc2ccc(C(=O)N3CCC(N4CCCC4)CC3)cc2)nc1-c1cc2ccccc2s1
remaining binding (binding, competition with immobilised ligand; 1 µM): 26%

CCOC(=O)c1cc2cc(-c3cc(C(=O)NCc4ccc(C(=O)O)cc4)nn3C)ccc2[nH]1
remaining binding (cell-free assay, competition with immobilised ligand; 0.1 µM): 98%

C[C@H]1CCN(c2nccc(-c3cnn4ncccc34)n2)C1
remaining binding (binding; 1 µM): 100%

COc1cc(-c2cn(C3CCc4ccccc4N(CC(F)(F)F)C3=O)nn2)ccc1-n1ccc(C)n1 (centres unmarked)
remaining binding (cell-free assay, competition with immobilised ligand; 1 µM): 100%

F[C@@H]1CCN(c2nccc(-c3cnn4ncccc34)n2)C1
remaining binding (binding; 1 µM): 89%

CCc1ccccc1C(=O)Nc1n[nH]c2c(C)c(F)c(C3C(C#N)=C(C)N(C)C(C)=C3C#N)cc12
remaining binding (cell-free assay, competition with immobilised ligand; 1 µM): 100%

Nc1ncc2c(n1)-c1c([nH]c3ccc(C#CC4CC4)cc13)CCCC2
remaining binding (binding, competition with immobilised ligand; 1 µM): 97%

CNC(=O)[C@@H]1CC[C@@H](n2c(-c3ccc4cnccc4c3)nc3ccc(C(=O)NCc4cccc(C(N)=O)c4)cc32)C1
remaining binding (binding, competition with immobilised ligand; 1 µM): 100%

CN(C)c1nccc(-c2cnc3ncccn23)n1
remaining binding (binding; 1 µM): 92%

Cc1c(NC(=O)c2cc(C(N)=O)nc3cc(F)ccc23)c(C(F)(F)F)nn1Cc1ccc(C#N)cc1
remaining binding (cell-free assay, competition with immobilised ligand; 1 µM): 100%

N[C@@H]1CCN(c2nccc(-c3cnn4ncccc34)n2)C1
remaining binding (binding; 1 µM): 100%

COc1cc(-c2cn(C3CCc4c(F)cccc4N(CC(F)(F)F)C3=O)nn2)ccc1-n1cnc(C)c1 (centres unmarked)
remaining binding (cell-free assay, competition with immobilised ligand; 1 µM): 100%
